ChEMBL document CHEMBL6078712, “Triterpenoid phthalimides as selective anti-cancer agents targeting mitochondrial apoptosis” (Eur J Med Chem, 2025)
The source made the active and inactive calls. The rule behind the calls is not given here.

How the values were obtained:
Mitochondrial membrane = experiment: Induction of mitochondrial membrane potential depolarization in human CCRF-CEM cells assessed as fold increase in fluorescence intensity incubated for 24 hrs by JC-1 staining based flow cytometry; assay type: cell membranes
CCRF-CEM [1] = experiment: Induction of cell cycle arrest in human CCRF-CEM cells assessed as downregulation of Cyclin A expression at 5 times IC50 incubated for 24 hrs by Western blotting analysis; assay type: functional, cell-based
Method in brief: (§1)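 30 µg protein per lane on SDS-PAGE, transferred to nitrocellulose, blocked in 5 % BSA/TBS-Tween. Primary antibodies overnight at 4 °C (Akt, P-Akt Ser473, STAT-3, caspase-3, PARP, cyclin D, cyclin A, Bcl-xL, Bak, Bid, Bim), then HRP secondary and ECL detection. GAPDH as loading control.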

CCRF-CEM [2] = experiment: Induction of apoptosis in human CCRF-CEM cells assessed as necrotic cells at 5 times IC50 incubated for 24 hrs by Annexin V-FITC and PI staining based flow cytometric analysis (reference value: 0.4 %); assay type: functional
Method in brief: (§2)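 Washed in Ca2+-containing binding buffer, then stained 15 min at room temperature in the dark with Annexin V-FITC and propidium iodide (PI at half the kit-recommended level). Read at once by flow cytometry with a 488 nm laser, ≥10,000 cells. Debris excluded; quadrants viable, early apoptotic, late apoptotic/necrotic, necrotic. Three independent experiments.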

[3] = Cytotoxicity against human K562-Tax cells assessed as inhibition of cell growth incubated for 72 hrs by MTS assay; assay type: functional, cell-based
Method in brief: (§3)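 MTS assay on eight human cancer lines and two non-tumour fibroblast lines. IC50 is the concentration that inhibits cell growth by 50 %. SD typically up to 15 % of the mean.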

CCRF-CEM [4] = experiment: Induction of apoptosis in human CCRF-CEM cells assessed as late apoptotic cells at 1 times IC50 incubated for 24 hrs by Annexin V-FITC and PI staining based flow cytometric analysis (reference value: 0.4 %); assay type: functional; method in brief: as §2
HCT-116 = experiment: Cytotoxicity against human HCT-116 cells assessed as inhibition of cell growth incubated for 72 hrs by MTS assay; assay type: functional, cell-based; settings: HCT-116, 72 h; method in brief: as §3
CCRF-CEM [5] = experiment: Induction of apoptosis in human CCRF-CEM cells assessed as downregulation of caspase-3 expression at 5 times IC50 incubated for 24 hrs by Western blotting analysis; assay type: functional, cell-based; method in brief: as §1
[6] = Metabolic stability in human liver microsomes assessed as parent compound remaining at 2 uM incubated for 15 mins in presence of NADPH by RF-MS analysis; assay type: ADME, Microsome; settings: read-out: Stability
Method in brief: (§4)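 Human plasma stability, plasma protein binding and liver microsome stability, each run in triplicate. Error deviations below 10 %.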

CCRF-CEM [7] = experiment: Induction of cell cycle arrest in human CCRF-CEM cells assessed as downregulation of total STAT3 expression at 1 to 5 times IC50 incubated for 24 hrs by Western blotting analysis; assay type: functional, cell-based; method in brief: as §1
CCRF-CEM [8] = experiment: Induction of cell cycle arrest in human CCRF-CEM cells assessed as downregulation of AKT phosphorylation at 1 times IC50 incubated for 24 hrs by Western blotting analysis; assay type: functional, cell-based; method in brief: as §1
CCRF-CEM [9] = experiment: Induction of apoptosis in human CCRF-CEM cells assessed as early apoptotic cells at 5 times IC50 incubated for 24 hrs by Annexin V-FITC and PI staining based flow cytometric analysis (reference value: 2.1 %); assay type: functional; method in brief: as §2
[10] = Stability in human plasma assessed as compound remaining at 2 uM incubated for 30 mins by RF-MS analysis; assay type: ADME, cell-free; settings: read-out: Stability; method in brief: as §4
[11] = Cytotoxicity against human MRC5 cells assessed as inhibition of cell growth incubated for 72 hrs by MTS assay; assay type: toxicity, cell-based; method in brief: as §3
A549 = experiment: Cytotoxicity against human A549 cells assessed as inhibition of cell growth incubated for 72 hrs by MTS assay; assay type: functional, cell-based; settings: A549, 72 h; method in brief: as §3
CCRF-CEM [12] = experiment: Cytotoxicity against human CCRF-CEM cells assessed as inhibition of cell growth incubated for 72 hrs by MTS assay; assay type: functional, cell-based; method in brief: as §3
CCRF-CEM [13] = experiment: Inhibition of RNA synthesis in human CCRF-CEM cells at 1 times IC50 incubated for 24 hrs by BrU incorporation based flow cytometry; assay type: functional
Method in brief: (§5)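 Fixed in 1 % paraformaldehyde/0.05 % NP-40 (15 min at room temperature, then 4 °C overnight). Stained with cross-reacting anti-BrdU plus FITC secondary (45 min each), then PI/RNase A. Flow cytometry; % BrU-positive cells.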

[14] = Cytotoxicity against human BJ cells assessed as inhibition of cell growth incubated for 72 hrs by MTS assay; assay type: toxicity, cell-based; method in brief: as §3
CCRF-CEM [15] = experiment: Induction of cell cycle arrest in human CCRF-CEM cells assessed as downregulation of AKT phosphorylation at 5 times IC50 incubated for 24 hrs by Western blotting analysis; assay type: functional, cell-based; method in brief: as §1
CCRF-CEM [16] = experiment: Inhibition of DNA synthesis in human CCRF-CEM cells at 1 times IC50 incubated for 24 hrs by BrdU incorporation based flow cytometry; assay type: functional
Method in brief: (§6)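 Fixed in ice-cold 70 % ethanol, DNA denatured in 2 M HCl for 30 min, neutralised with borax. Stained with anti-BrdU plus FITC secondary, then PI/RNase A for 1 h. Flow cytometry; % BrdU-positive cells.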

CEM-DNR = experiment: Cytotoxicity against human CEM-DNR cells assessed as inhibition of cell growth incubated for 72 hrs by MTS assay; assay type: functional, cell-based; method in brief: as §3
CCRF-CEM [17] = experiment: Induction of apoptosis in human CCRF-CEM cells assessed as upregulation of BID expression at 1 to 5 times IC50 incubated for 24 hrs by Western blotting analysis; assay type: functional, cell-based; method in brief: as §1
CCRF-CEM [18] = experiment: Induction of apoptosis in human CCRF-CEM cells assessed as necrotic cells at 1 times IC50 incubated for 24 hrs by Annexin V-FITC and PI staining based flow cytometric analysis (reference value: 0.4 %); assay type: functional; method in brief: as §2
CCRF-CEM [19] = experiment: Induction of apoptosis in human CCRF-CEM cells assessed as viable cells at 1 times IC50 incubated for 24 hrs by Annexin V-FITC and PI staining based flow cytometric analysis (reference value: 97.4 %); assay type: functional; method in brief: as §2
CCRF-CEM [20] = experiment: Induction of cell cycle arrest in human CCRF-CEM cells assessed as downregulation of Cyclin D expression at 1 to 5 times IC50 incubated for 24 hrs by Western blotting analysis; assay type: functional, cell-based; method in brief: as §1
CCRF-CEM [21] = experiment: Induction of cell cycle arrest in human CCRF-CEM cells assessed as increase in accumulation of G0/G1 phase at 1 times IC50 incubated for 24 hrs by RNase/PI staining based flow cytometry; assay type: functional
Method in brief: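 Propidium iodide staining and flow cytometry with a 488 nm laser, ≥10,000 intact cells. Phase proportions compared with untreated cells; SEM of three independent experiments.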

[22] = Metabolic stability in human liver microsomes assessed as parent compound remaining at 2 uM incubated for 60 mins in presence of NADPH by RF-MS analysis; assay type: ADME, Microsome; settings: read-out: Stability; method in brief: as §4
CCRF-CEM [23] = experiment: Inhibition of DNA synthesis in human CCRF-CEM cells at 5 times IC50 incubated for 24 hrs by BrdU incorporation based flow cytometry; assay type: functional; method in brief: as §6
CCRF-CEM [24] = experiment: Induction of apoptosis in human CCRF-CEM cells assessed as viable cells at 5 times IC50 incubated for 24 hrs by Annexin V-FITC and PI staining based flow cytometric analysis (reference value: 97.4 %); assay type: functional; method in brief: as §2
[25] = Stability in human plasma assessed as compound remaining at 2 uM incubated for 60 mins by RF-MS analysis; assay type: ADME, cell-free; settings: read-out: Stability; method in brief: as §4
CCRF-CEM [26] = experiment: Inhibition of RNA synthesis in human CCRF-CEM cells at 5 times IC50 incubated for 24 hrs by BrU incorporation based flow cytometry; assay type: functional; method in brief: as §5
CCRF-CEM [27] = experiment: Induction of apoptosis in human CCRF-CEM cells assessed as late apoptotic cells at 5 times IC50 incubated for 24 hrs by Annexin V-FITC and PI staining based flow cytometric analysis (reference value: 0.4 %); assay type: functional; method in brief: as §2
[28] = Stability in human plasma assessed as compound remaining at 2 uM incubated for 15 mins by RF-MS analysis; assay type: ADME, cell-free; settings: read-out: Stability; method in brief: as §4
[29] = Stability in human plasma assessed as compound remaining at 2 uM incubated for 120 mins by RF-MS analysis; assay type: ADME, cell-free; settings: read-out: Stability; method in brief: as §4
K562 = experiment: Cytotoxicity against human K562 cells assessed as inhibition of cell growth incubated for 72 hrs by MTS assay; assay type: functional, cell-based; settings: K562, 72 h; method in brief: as §3
HCT 116 TP53(-/-) = experiment: Cytotoxicity against human HCT116-p53-null cells assessed as inhibition of cell growth incubated for 72 hrs by MTS assay; assay type: functional, cell-based; method in brief: as §3
CCRF-CEM [30] = experiment: Induction of apoptosis in human CCRF-CEM cells assessed as early apoptotic cells at 1 times IC50 incubated for 24 hrs by Annexin V-FITC and PI staining based flow cytometric analysis (reference value: 2.1 %); assay type: functional; method in brief: as §2
[31] = Plasma protein binding in human assessed as fraction bound at 10 uM incubated for 4 hrs by rapid equilibrium dialysis based RF-MS analysis; assay type: ADME, cell-free; settings: read-out: PPB (converted); method in brief: as §4
CCRF-CEM [32] = experiment: Induction of apoptosis in human CCRF-CEM cells assessed as upregulation of BIM expression at 1 to 5 times IC50 incubated for 24 hrs by Western blotting analysis; assay type: functional, cell-based; method in brief: as §1
U2OS = experiment: Cytotoxicity against human U2OS cells assessed as inhibition of cell growth incubated for 72 hrs by MTS assay; assay type: functional, cell-based; method in brief: as §3
[33] = Metabolic stability in human liver microsomes assessed as parent compound remaining at 2 uM incubated for 30 mins in presence of NADPH by RF-MS analysis; assay type: ADME, Microsome; settings: read-out: Stability; method in brief: as §4

## CC(=O)O[C@H]1CC[C@]2(C)[C@H]3CC[C@@H]4[C@H]5[C@H](c6cc7c(c(-c8ccccc8)c6)C(=O)N(c6nccs6)C7=O)CC[C@]5(C(=O)O)CC[C@@]4(C)[C@]3(C)CC[C@H]2C1(C)C
Mitochondrial membrane
  Activity: Dose-dependent-effect
CCRF-CEM [1]
  Activity: Active
CCRF-CEM [2]
  Activity: 0%
[3]
  IC50: 24.5 µM
CCRF-CEM [4]
  Activity: 2.6%
HCT-116
  IC50: 13.1 µM
CCRF-CEM [5]
  Activity: Active
[6]
  remaining at 0.25 h, 2 µM: 103%
CCRF-CEM [7]
  Activity: Active
CCRF-CEM [8]
  Activity: Active
CCRF-CEM [9]
  Activity: 6%
[10]
  remaining at 0.5 h, 2 µM: 95%
[11]
  IC50 at 72 h: 27.8 µM
A549
  IC50: 20.8 µM
CCRF-CEM [12]
  IC50: 2.52 µM
CCRF-CEM [13]
  inhibition (INH): 28%
[14]
  IC50 at 72 h: 31.7 µM
CCRF-CEM [15]
  Activity: Active
CCRF-CEM [16]
  inhibition (INH): 37.2%
CEM-DNR
  IC50: 30.5 µM
CCRF-CEM [17]
  Activity: Active
CCRF-CEM [18]
  Activity: 0%
CCRF-CEM [19]
  Activity: 92.3%
CCRF-CEM [20]
  Activity: Active
CCRF-CEM [21]
  Activity: Active; Slight Increased Activity Observed
[22]
  remaining at 1 h, 2 µM: 98%
CCRF-CEM [23]
  inhibition (INH): 18.5%
CCRF-CEM [24]
  Activity: 90.8%
[25]
  remaining at 1 h, 2 µM: 96%
CCRF-CEM [26]
  inhibition (INH): 36.1%
CCRF-CEM [27]
  Activity: 3.2%
[28]
  remaining at 0.25 h, 2 µM: 98%
[29]
  remaining at 2 h, 2 µM: 85%
K562
  IC50: 21.4 µM
HCT 116 TP53(-/-)
  IC50: 18.6 µM
CCRF-CEM [30]
  Activity: 5.1%
[31]
  fraction unbound at 4 h, 10 µM: 0.425
CCRF-CEM [32]
  Activity: Active
U2OS
  IC50: 16.8 µM
[33]
  remaining at 0.5 h, 2 µM: 104%
